Shown are actives, neighbours in structure and some others; about 2.3% of the full set was active somewhere.
OXTR potentiate: human OXTR potentiation; P30559; activation, % at 3 µM; actives 0.061% (n = 320,000); CHO-OTR cells, Fluo-8 calcium fluorescence, potentiator mode; 0% = oxytocin EC15, 100% = EC100;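 active means activation above that plate's cutoff, the mean activation of tested compounds plus 3 SD, cut at about 6.6% in these data, passing the limit was not always enough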;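 further: 100% uses oxytocin at 75 nM as the full agonist control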
Target sequence (P30559 whole entry, looked up): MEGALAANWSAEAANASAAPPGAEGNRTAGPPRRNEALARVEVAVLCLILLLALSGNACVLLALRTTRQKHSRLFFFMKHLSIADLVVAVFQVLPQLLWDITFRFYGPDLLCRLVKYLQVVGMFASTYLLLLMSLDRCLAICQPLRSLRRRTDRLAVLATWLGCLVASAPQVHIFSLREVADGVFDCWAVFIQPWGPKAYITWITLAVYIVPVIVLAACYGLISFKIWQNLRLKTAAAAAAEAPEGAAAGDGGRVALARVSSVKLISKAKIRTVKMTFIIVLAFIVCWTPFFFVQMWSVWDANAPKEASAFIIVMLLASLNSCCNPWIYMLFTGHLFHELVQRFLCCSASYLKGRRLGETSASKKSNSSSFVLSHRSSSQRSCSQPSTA
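Material: CHO-OTR cells, human receptor; compound dosing: single dose, 3.0 µM nominal final compound concentration; schedule: 6 min compound pre-incubation at room temperature, 100 s kinetic read; measured by: kinetic Fluo-8 calcium fluorescence; read-out basis: % activation vs EC15 and EC100 oxytocin; controls: EC15 oxytocin alone as 0%, 75 nM oxytocin as 100%; replicates: singlicate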
TAAR1 antag: antagonists of human TAAR1 | Q96RJ0 | CHO RD-HGA16 TAAR1, Fluo-8 calcium fluorescence, antagonist | inhibition, % at 3 µM | actives 1.5% (n = 360,000) | AID 624466;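 active means inhibition above a per-plate cutoff, the mean inhibition of test compounds on that plate plus 3 SD, cut at about 49% in these data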;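 further: 0% = DMSO plus EC80 beta-PEA response and 100% = DMSO alone without agonist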
Target sequence (Q96RJ0 whole entry, looked up): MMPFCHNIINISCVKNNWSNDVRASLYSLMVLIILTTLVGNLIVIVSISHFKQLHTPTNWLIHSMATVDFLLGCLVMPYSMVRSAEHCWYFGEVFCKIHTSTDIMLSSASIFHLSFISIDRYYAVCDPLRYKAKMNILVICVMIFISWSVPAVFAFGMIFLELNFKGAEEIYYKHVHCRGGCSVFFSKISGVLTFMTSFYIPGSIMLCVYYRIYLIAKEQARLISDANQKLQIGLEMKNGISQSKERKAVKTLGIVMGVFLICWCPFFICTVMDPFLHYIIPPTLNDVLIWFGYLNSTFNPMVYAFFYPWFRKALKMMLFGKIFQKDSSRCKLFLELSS
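Assay system: CHO-derived RD-HGA16 cells stably expressing human TAAR1 plus Gα16. Timing: 140 s kinetic read after compound, 140 s after agonist. Technique: kinetic Fluo-8 calcium fluorescence measurement. Measure: % inhibition of agonist calcium response.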
OXTR agonist: agonists of human oxytocin receptor. P30559. CHO-OTR cells, Fluo-8 calcium fluorescence; normalized: DMSO 0%, oxytocin 100%. activation, % at 3 µM. actives 0.32% (n = 320,000);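 active means activation above the mean of all tested compounds plus 3 SD, cutoff set per screening run, cut at about 20% in these data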;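 further: peak over basal fluorescence ratio from a 100 s FLIPR kinetic read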
V1R ag counter: V1a receptor agonism, counter-screen for OXTR agonists; CHO-V1R cells, Fluo-8 calcium fluorescence, agonist mode; 0% DMSO, 100% 3 nM vasopressin; activation, % at 3 µM; actives 0.25% (n = 320,000); AID 2797;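 active means activation above the mean activation of all tested compounds plus 3 SD, per screening run, cut at about 20% in these data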;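 further: signal is peak over basal fluorescence ratio across a 100 second FLIPR read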
TAAR1 ag: human TAAR1 agonism. activation, % at 3 µM. actives 0.99% (n = 360,000). CHO RD-HGA16 TAAR1, Fluo-8 calcium fluorescence; vehicle wells 0%, saturating PEA agonist 100%. AID 624467. Q96RJ0;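 active means activation above the mean activation of all test compounds in the run plus 3 SD, cut at about 38% in these data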
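System: CHO-derived RD-HGA16 cells with stable Gα16 and human TAAR1. Times: 17-24 h plating, Fluo-8 75 min 37 °C, 30 min RT. Measured by: calcium-sensitive Fluo-8 signal, excitation 470-495, emission 515-575 nm. Read-out basis: % activation relative to PEA EC100 response. Control set: DMSO and PEA EC100. Repeats: no replicates (n 1).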
TAAR1 nonsel count: nonselective antagonism, TAAR1 counter-screen; inhibition, % at 3 µM; actives 77% (n = 2,400); counterscreen cell line, calcium fluorescence, antagonist mode; shares compounds with TAAR1 antag; in the data active means inhibition above about 22%;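 further: CHO-Ga16 host cells stimulated with ATP at an EC80 level; 0% = agonist EC80 plus vehicle and 100% = vehicle without agonist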
TAAR1 ant conf: human TAAR1 antagonism, confirmed; TAAR1-expressing cells, fluorescence antagonist read-out; inhibition, % at 3 µM; actives 40% (n = 2,400); shares compounds with TAAR1 antag; in the data active means inhibition above about 49%;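 further: CHO-Ga16 host cells challenged with agonist PEA near its EC80; 0% = agonist at EC80 plus vehicle and 100% = vehicle with no agonist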
Ga16 ag counter-1: nonselective Ga16 agonist in TAAR1 antagonist counter-screen; actives 18% (n = 2,400); AID 651953; Ga16-expressing cells, calcium fluorescence, agonist counterscreen; activation, % at 3 µM; shares compounds with TAAR1 antag; in the data active means activation above about 12%;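 further: 0% = vehicle wells and 100% = saturating stimulus response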
TAAR1 ag counter: counter-screen for human TAAR1 antagonists: TAAR1 agonists | shares compounds with TAAR1 antag | hTAAR1 cell line, fluorescence activation, agonist mode | activation, % at 3 µM | actives 2% (n = 2,400) | AID 651955; in the data active means activation above about 37%;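 further: CHO cells stably expressing TAAR1 with calcium dye readout; 0% = DMSO vehicle and 100% = full agonist response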
TAAR1 ag conf: human TAAR1 agonism, confirmed | actives 82% (n = 2,400) | CHO RD-HGA16 TAAR1, Fluo-8 calcium fluorescence; scaled: DMSO 0%, maximal phenethylamine 100% | activation, % at 3 µM | shares compounds with TAAR1 ag | AID 651783;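 active means activation above a cutoff set at the run's mean compound activation plus 3 SD, cut at about 39% in these data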
Ga16 ag counter-2: nonselective agonist in parental cells, TAAR1 agonist counter-screen; AID 651787; CHO-Ga16 parental, Fluo-8 calcium fluorescence; normalized to maximal ATP response, DMSO zero; actives 50% (n = 2,400); activation, % at 3 µM; shares compounds with TAAR1 ag;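 active means activation above the run cutoff, the mean activation over all tested wells plus 3 SD, cut at about 12% in these data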;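 further: 0% = DMSO wells and 100% = maximal ATP response on the peak over basal ratio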
TAAR1 desensitize: TAAR1 response desensitization, agonist counter-screen. CHO RD-HGA16 hTAAR1, Fluo-8 calcium, beta-PEA response inhibition. actives 46% (n = 2,400). shares compounds with TAAR1 ag. inhibition, % at 3 µM;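 active means inhibition above the run cutoff, the mean inhibition of all test compounds plus 3 SD, cut at about 49% in these data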;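 further: beta-PEA stimulus applied at its EC80; loss of beta-PEA calcium signal after compound pretreatment read as receptor desensitization; 0% = DMSO with beta-PEA at EC80 and 100% = DMSO alone without agonist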
Ga16 nonsel ant: counter-screen for TAAR1 agonists: nonselective Ga16 antagonists; CHO-Ga16 ATP-induced calcium, Fluo-8 fluorescence; AID 651952; actives 39% (n = 2,400); inhibition, % at 3 µM; shares compounds with TAAR1 ag;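 active means inhibition above the plate's mean compound inhibition plus 3 SD, computed per plate, cut at about 22% in these data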;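 further: 0% = EC80 ATP with DMSO and 100% = DMSO wells without ATP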
An asterisk follows results filed as active; . = no result given.

SMILES	OXTR potentiate	TAAR1 antag	OXTR agonist	V1R ag counter	TAAR1 ag	TAAR1 ag conf	Ga16 ag counter-2	TAAR1 desensitize	Ga16 nonsel ant	others
Cc1ccc2cc(CN(Cc3ccc4c(c3)OCO4)Cc3nnnn3Cc3ccco3)c(=O)[nH]c2c1	-24	47	-1	0	7	.	.	.	.
CCOc1ccc2oc(C(=O)N3CCN(c4ccccc4OCC)CC3)c(C)c2c1	-8	60*	-2	-2	3	.	.	.	.	TAAR1 nonsel count=20;TAAR1 ant conf=43;Ga16 ag counter-1=2;TAAR1 ag counter=11
Cc1c(NC(=O)COC(=O)c2cc(-c3ccc(-c4ccccc4)cc3)nc3ccccc23)c(=O)n(-c2ccccc2)n1C	3	19	0	0	1	.	.	.	.
O=C(CSc1nn(-c2ccccc2)c(=S)s1)Nn1cnnc1	-11	-13	-1	0	11	.	.	.	.
CN(Cc1cnn(C)c1)C(=O)c1cc(COc2c(F)cccc2F)on1	0	105*	0	1	8	.	.	.	.	TAAR1 nonsel count=4;TAAR1 ant conf=1;Ga16 ag counter-1=0;TAAR1 ag counter=1
Cc1ccc(Cc2c(-c3ccc(C)cc3)nc3ccc(Cl)cn23)cc1	.	3	.	.	3	.	.	.	.
COc1cccc(C2(O)CCN(C(=O)C(C)C)CC2)c1	-7	-13	0	1	-2	.	.	.	.
O=C(Nc1ccc(Cl)cn1)c1cccc(F)c1	-12	-21	-1	-1	3	.	.	.	.
O=C(O)C1C2CCC(C2)C1C(=O)NCCc1ccc(F)cc1 (stereo not given)	-4	79*	0	0	78*	77*	6	55*	13
Nc1nc2c(ncn2[C@@H]2O[C@H](C(=O)NCCCc3ccccc3)[C@@H](O)[C@H]2O)c(=O)[nH]1	.	-14	.	.	56*	69*	-1	10	7
COC(=O)C1=C(C)N(Cc2cccc(C(F)(F)F)c2)C(=NCC2CC2)NC1c1ccccc1 (stereo not given)	.	97*	.	.	121*	115*	79*	100*	74*
COc1ccc(CNC(=O)C(c2cccc(C)c2)N(C(=O)c2csnn2)C2CC2)cc1 (stereo not given)	-8	52*	2	6	17	.	.	.	.	TAAR1 nonsel count=30*;TAAR1 ant conf=40;Ga16 ag counter-1=7;TAAR1 ag counter=6
CCCOc1ccc(-c2cc(C(=O)NCC3CCCO3)c3ccccc3n2)cc1 (stereo not given)	-15	42	-1	0	12	.	.	.	.
CC(=NNC(=O)c1ccncc1)c1ccccc1O	.	2	.	.	2	.	.	.	.
O=C(O)c1ccc(N/N=C/C=C/c2ccccc2[N+](=O)[O-])cc1	-3	48	7	5	66*	51*	21*	53*	36*
COCCNC(=O)c1cccc2c(-c3cccc(C(N)=O)c3)coc12	.	-20	.	.	0	.	.	.	.
Cc1ccc(-c2cc(C(=O)Nc3c(C)n(C)n(-c4ccccc4)c3=O)c3ccccc3n2)cc1	0	49*	-1	-1	10	.	.	.	.	TAAR1 nonsel count=30*;TAAR1 ant conf=40;Ga16 ag counter-1=6;TAAR1 ag counter=3
O=C(C[C@H]1C(=O)N(CCc2ccccc2)C[C@@H]1c1ccccc1)Nc1ccccc1	.	48	.	.	73*	77*	0	48	14
CN1CCN(c2ccc(C(=O)c3cn(-c4ccc(F)c(Cl)c4)nn3)cc2)CC1	-3	-2	1	1	0	.	.	.	.
c1ccc(C2(CN3CCNC[C@H]3Cc3cccc4ccccc34)CC2)cc1	-7	2	8	2	44*	47*	19*	24	26*
Cc1cccc(NC(=O)C(=O)NCc2ccc3c(c2)OCO3)c1C	-4	36	2	1	56*	10	1	1	-1
COc1ccc2sc(-c3ccc(S(C)(=O)=O)cc3)c(C(=O)NCCCN3CCCC3=O)c2c1	9	49*	0	0	15	.	.	.	.	TAAR1 nonsel count=31*;TAAR1 ant conf=43;Ga16 ag counter-1=7;TAAR1 ag counter=6
CC(O)[C@H]1CNCCN1CCc1cccc(F)c1 (stereo not given in full)	-1	5	0	2	74*	67*	0	10	6
O=C(Cc1ccccc1)Nc1ccc(NC(=O)c2ccccc2)nc1	-1	3	-1	0	53*	64*	2	31	12
N#Cc1c(Cl)nc(N/N=C/c2ccccc2)c(Cl)c1Cl	-10	29	-1	-1	10	.	.	.	.
SMILES	OXTR potentiate	TAAR1 antag	OXTR agonist	V1R ag counter	TAAR1 ag	TAAR1 ag conf	Ga16 ag counter-2	TAAR1 desensitize	Ga16 nonsel ant	others
O=C(CCCN1C(=O)/C(=C\c2cccs2)SC1=S)Nc1ccccn1	-9	-4	-1	-1	5	.	.	.	.
Cc1ccc(C(=O)Nc2cccc(-c3ccc(N4CCOCC4)nn3)c2)cc1[N+](=O)[O-]	3	60*	-3	-1	13	.	.	.	.	TAAR1 nonsel count=21;TAAR1 ant conf=45;Ga16 ag counter-1=8;TAAR1 ag counter=5
CN(C)c1ccc(C(C(=O)NCc2ccccc2)N(Cc2ccco2)C(=O)c2snc(C(N)=O)c2N)cc1 (stereo not given)	-15	71*	2	5	18	.	.	.	.	TAAR1 nonsel count=27*;TAAR1 ant conf=58*;Ga16 ag counter-1=8;TAAR1 ag counter=11
C=CCNc1ncnc2c1[nH]c1ccccc12	-9	-5	6	5	3	.	.	.	.
C=CCn1c(CCCNC(=O)C(C)(C)C)nc2ccccc21	-3	-8	0	1	2	.	.	.	.
NC(Cc1ccccc1)c1csc(Nc2ccc(C(=O)NCCO)cc2)n1 (stereo not given)	.	23	.	.	45*	76*	2	58*	10
CN1CCS/C1=C/C=C1/SC(=S)N(Cc2ccccc2)C1=O	-10	12	17	7	36	.	.	.	.
O=C(c1c[nH]c(C(=O)C(Cl)(Cl)Cl)c1)c1ccccc1Br	-5	3	0	2	7	.	.	.	.

Screening data deposited in PubChem BioAssay by The Scripps Research Institute Molecular Screening Center.
